This is an account of results in the EternaBench riboswitch data.

The data set has as its system MS2 coat protein. The data set can be described thus: apparent Kd, MS2 coat protein; higher = weaker binding; RNA-MaP array; FMN 200 µM where present. Put shortly: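 Apparent Kd: the median of filtered binding-curve fits from single clusters. Designs were transcribed on Illumina sequencing-chip clusters by stalled E. coli RNA polymerase and titrated with SNAP-549-labelled MS2 coat protein from 0.7 or 1.5 nM, doubling to 3 µM, in 100 mM Tris-HCl pH 7.5, 80 mM KCl, 4 mM MgCl2, BSA, DTT, yeast tRNA and Tween-20. Each series ran without and then with constant ligand, and green signal was normalised to red-channel RNA signal and control-cluster median Fmax.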

The mark [1] stands for this setting: designed as: ON switch for flavin mononucleotide, no ligand.
[2] abbreviates: ligand present: flavin mononucleotide, designed as: ON switch for flavin mononucleotide.
Setting [3] is: designed as: OFF switch for flavin mononucleotide, no ligand.
Where [4] appears, read: ligand present: flavin mononucleotide, designed as: OFF switch for flavin mononucleotide.

As a reminder, the apparent Kd is the concentration giving half-maximal binding under the conditions of the assay.

In the case of “AGGAAACAUGAGGAUCACCCAUGUAAAGAAGGGUGAGGAUAUACAAAGAAAAGAAAGAAAGUAGAAGGCACAAAAG”, the “apparent Kd” value is 556 nM under setting [1] and 635 nM under setting [2].

On to “AUAGAAAGAUUAAUAUGAUUACAUGAGGAUCACCCAUGUAUAAAGGAUAUCGACGUCAAUGACGUCGAGAAGGUUAUACAUAAU”, for which the “apparent Kd” value reads like this: under setting [3], 24.2 nM; under setting [4], 84 nM.

Regarding “UCAUUAUAAAUCCAUCAUAACUACAUGAGGAUCACCCAUGUGCAGGAUAUCGAUGGUUUAACUAUCGAGAAGGGCAAUUACAGA”, the “apparent Kd” value by setting is: under setting [3], 31.9 nM; under setting [4], 72.1 nM.

With “UGGUACUAGGGAGGAUAUGGUAAGAUACAUGAGGAUCACCCAUGUUUAAGAAUGCCGAGAGGCAACUAGAAGGCCCUAGUACCU”, the “apparent Kd” value under setting [1] came out at 6.47 nM and the “apparent Kd” value under setting [2] is 5.04 nM.

Regarding “CUGUUAUAGGUCCAGUUUUACAACAUGAGGAUCACCCAUGUGCAGGAUAUCGUGUUAAUUUUCAUCGAGAAGGGCAUAGUCACG”, the “apparent Kd” value by setting is: under setting [3], 37.6 nM; under setting [4], 105 nM.

With “UUACCUCAUGAGAAGGACAUGAGGAUCACCCAUGUAGGAUAUCGUGGAAGACAGGUAUUGAAUCUUCGGAUUCAAUACCUGUCU”, the “apparent Kd” value under setting [1] was found to be 331 nM and the “apparent Kd” value under setting [2] stood at 17.1 nM.

Regarding “UGGAUGGUAUGAGGAUAUGCGCGCGAAACGCGCGCAGAAGGCAUGUCAAUAGACAUGAGGAUCACCCAUGUAUUAUCUAUCCAA”, the “apparent Kd” value under setting [1] was found to be 203 nM and the “apparent Kd” value under setting [2] came to 14.8 nM.

Take “CGCUACGUUUCGUAGCAGUGUCAUCGAGAAGGCCCUGACAUGAGGAUCACCCAUGUAAAAGUUCAGGAGGAUAUCGAUGAUACA”: the “apparent Kd” value is 4.83 nM under setting [1] and 4.95 nM under setting [2].

For the sequence “UGAUCUUUUGUUAGGAUAUGCUGUUUUUUUUUUCAGCAGAAGGGACAUGAGGAUCACCCAUGUUUUGUCAUAAA”, the “apparent Kd” value by setting is: under setting [3], 12.4 nM; under setting [4], 24.9 nM.

For the sequence “GGUCCACAUGAGGAUCACCCAUGUUAGGAUAUCUCCCGCCUCCUCACUAGAGGCGGACAGAGAAGGAACAUCAA”, the “apparent Kd” value by setting is: under setting [3], 26 nM; under setting [4], 78 nM.

In the case of “CGCAUACUAGGAUAUACAUGAGGAUCACCCAUGUCGCCGGGCCCACUCAUACUAAAACGUAGAAGGAGUUUGCC”, the “apparent Kd” value is, setting by setting: under setting [3], 18.5 nM; under setting [4], 18.8 nM.

For “CCUCUACAUGAGGAUCACCCAUGUGAGGAUAUAAGAUUGCGAAUUCCGCACUACGGUCUUAGAAGGCGCGUGGA”, the “apparent Kd” value amounted to 16.4 nM under setting [3] and 30.5 nM under setting [4].

Turning to “GUCAGCUCGUGAGGAUAUACAACACGGCUUCGGCAGUGUAUUAAGAUCACAUGAGGAUCACCCAUGUAGAAGGCACGAGCUGAU”, the “apparent Kd” value runs as follows: under setting [3], 13.9 nM; under setting [4], 200 nM.

With “UUUGCAUGACGAGGAUAUCAUUUAUUUCUUGAUUGAGAAGGCGUUCUUUUUACUACCUAACAUGAGGAUCACCCAUGUGACAGU”, the “apparent Kd” value under setting [1] worked out at 16.1 nM and the “apparent Kd” value under setting [2] is 12.7 nM.

Turning to “GCUGGCAUGCAAGGAUAUCCUUCCGAGUAGGAAGGAGAAGGUGCUUGUGGGACAUGAGGAUCACCCAUGUAUGUUGGCCACGAC”, the “apparent Kd” value under setting [1] is 134 nM and the “apparent Kd” value under setting [2] is 79.2 nM.

In the case of “GAAUGGGAGUAGAAGGUACGUUAUUAGUUAAGGUAAGGAUAUACUAUAAUACAGACGACAUAUAAACAUGAGGAUCACCCAUGU”, the “apparent Kd” value reads like this: under setting [1], 10.3 nM; under setting [2], 6.55 nM.

“AGUGACUACGUAGGAUAUUAAAUCAUGUACUACAUGAGGAUCACCCAUGUUAAUUUAACAUCAGCUGAGAAGGACGUGGUCACA”: the “apparent Kd” value runs as follows: under setting [1], 20.6 nM; under setting [2], 11.6 nM.

With “GUAAAGUGAGGAUAUGGUAAAUUAAUUAUUUAUUAAUUAAUCCAGAAGGCACAUGAGGAUCACCCAUGUAAAUG”, the “apparent Kd” value is, setting by setting: under setting [3], 31.2 nM; under setting [4], 56.1 nM.

For the sequence “CAGCCCUGAGGAUAUCCCUCCUUGUACAUGAGGAUCACCCAUGUUCUCCUCUGGGCCUUGGGAGAAGGCAGAUCUC”, the “apparent Kd” value under setting [3] came to 56.9 nM and the “apparent Kd” value under setting [4] was 49.5 nM.

On to “GAACCUAAGUUAGGAUAUGUCUAAGAAAGCUGACAUGAGGAUCACCCAUGUGAAUGCAAAGAAUGGCAGAAGGGAUAUGGGUGG”, for which the “apparent Kd” value came out at 73 nM under setting [1] and 76.8 nM under setting [2].

Regarding “GCAUGACAAAGUCAUGCAAUACGAACAUGAGGAUCACCCAUGUAGGAUAUGCUACUCAAAGAGUAGCAGAAGGACAUGUGUCUU”, the “apparent Kd” value reads like this: under setting [3], 33.2 nM; under setting [4], 182 nM.

“CGCGUAUGAGGAUAUGCAUAAAAGGGUGCACUGAGUCUGUGACAUGAGGAUCACCCAUGUAGAAGGCGUGCGCA”: the “apparent Kd” value by setting is: under setting [3], 26.7 nM; under setting [4], 73.2 nM.

Take “AAAAAGGGAGGAUAUACAUGAGGAUCACCCAUGUAUCAGACGAAAAAGAGUCUGAAGUGUAGAAGGCCCAAAAA”: the “apparent Kd” value reads like this: under setting [3], 18.3 nM; under setting [4], 27.4 nM.

As to “AUCAGCUCGUCAGGAUAUACGUCACUGCGUCAGGAGUGUGGUAAGAUCACAUGAGGAUCACCCAUGUAGAAGGGACGAGCUGAU”, the “apparent Kd” value was 16.6 nM under setting [3] and 298 nM under setting [4].

On to “AACAUGGUACAGAAGGGCAAUUUAUUUAUUUAUUAUUUAGAACAGCAUUGCAGGAUAUGUUUAACAUGAGGAUCACCCAUGUAC”, for which the “apparent Kd” value is 84.4 nM under setting [1] and 15.8 nM under setting [2].

For the sequence “AAAAAGCGAGGAUAUACAUAGCUAAGACAUGUAAGCGAAAAACAUGAGGAUCACCCAUGUAGAAGGCGCAAAAA”, the “apparent Kd” value is, setting by setting: under setting [3], 17.7 nM; under setting [4], 18.2 nM.

For the sequence “AUGCUUAUCGAAGGAUAUGGUUACAUGAGGAUCACCCAUGUUAUGAUUGGUUACUUGUUUAGUUUCCAGAAGGUCGAUUAGUUA”, the “apparent Kd” value reads like this: under setting [3], 58.8 nM; under setting [4], 225 nM.

Take “AAUUAGUGUGUGAGGAUAUUGGUGGAAUGACAUAUUAAGAAGGCACAUGAGGAUCACCCAUGUGGGAUGUCACG”: the “apparent Kd” value is, setting by setting: under setting [3], 10.9 nM; under setting [4], 13.6 nM.

For the sequence “UAUAGCCCUAGUUCGAGUGUCUAGGAGGAUAUACAGAGGCAGCCAAAGACAUGAGGAUCACCCAUGUAGAAGGCCUAGACGGUA”, the “apparent Kd” value under setting [4] stood at 82.3 nM.

For the sequence “UAGAUGGGAGGAUAUACGUAGUUGCAGGUUCGUGUGGUGCUACAUGAGGAUCACCCAUGUAGAAGGCCCGUCUU”, the “apparent Kd” value by setting is: under setting [3], 14.7 nM; under setting [4], 40.6 nM.

With “UAGAAUCGAGGAUAUACAUGAGGAUCACCCAUGUGUGGCCAUACGGUGUGGUCGUCAGGUAGAAGGCGAUUAUA”, the “apparent Kd” value stood at 34.4 nM under setting [3] and 14.6 nM under setting [4].

Regarding “GCUGUCGCGUGAGGAUAUGGUCGGCUGUGCUGACCAGAAGGCAUGUCGAUAGACAUGAGGAUCACCCAUGUGGUUAGGGCGGCU”, the “apparent Kd” value came out at 790 nM under setting [1] and 313 nM under setting [2].

For “AAUAUGUUGCAGAAGGUUAUUUUUAUAACGAUCCAUGUGACAUGAGGAUCACCCAUGUAAUUGAUGAAGGAUAUGCAAUAUAUU”, the “apparent Kd” value is 6.72 nM under setting [3] and 6.45 nM under setting [4].

“CUGUUAUAGGUCCAGAAUUACAACAUGAGGAUCACCCAUGUGCAGGAUAUCGGGUUAAUUUUCGACGAGAAGGGCAUAGUCACG”: the “apparent Kd” value runs as follows: under setting [3], 33.5 nM; under setting [4], 64.1 nM.

Turning to “CCUGCACAUGAGGAUCACCCAUGUUAGGAUAUCUCGCCGCCUAAACGAAUGGUGGCCCAGAGAAGGAACAGGGC”, the “apparent Kd” value is 28.6 nM under setting [3] and 41.3 nM under setting [4].

Turning to “UAUAUAUAGUAAGGAUAUGUAUUAAUUUUAUGAACAGAAGGUACUGACAUGAGGAUCACCCAUGUUUUAGUGUGGGCAUGUAGA”, the “apparent Kd” value under setting [3] came to 85.5 nM and the “apparent Kd” value under setting [4] stood at 122 nM.

“UGGCUACAUGAGGAUCACCCAUGUCAGGAUAUGCCGUUGGAUUGACAUCGUCGUUCGGGUAGAAGGGACUGCGU”: the “apparent Kd” value is, setting by setting: under setting [3], 47.6 nM; under setting [4], 53.1 nM.
